The source made the active and inactive calls. The calls are words filed in the database; no cut-off is given here.
Key:
D(2) dopamine receptor [1] = target: T1, D(2) dopamine receptor (Bos taurus, UniProt P20288); assay: (§1) Inhibitory activity against Dopamine receptor D2 in calf corpus striatum using [3H]spiperone as radioligand; type: tissue-based
How it was run: (§2)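 Displacement of [3H]spiperone binding in calf corpus striatum membranes; some values given as percent displacement at 1000 nM.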

D(2) dopamine receptor [2] = target: T2, D(2) dopamine receptor (Rattus norvegicus, UniProt P61169); assay: Inhibitory activity against Dopamine receptor D2 in rat corpus striatum using [3H]Apomorphine as radioligand; type: tissue-based
T2 sequence (P61169 whole entry): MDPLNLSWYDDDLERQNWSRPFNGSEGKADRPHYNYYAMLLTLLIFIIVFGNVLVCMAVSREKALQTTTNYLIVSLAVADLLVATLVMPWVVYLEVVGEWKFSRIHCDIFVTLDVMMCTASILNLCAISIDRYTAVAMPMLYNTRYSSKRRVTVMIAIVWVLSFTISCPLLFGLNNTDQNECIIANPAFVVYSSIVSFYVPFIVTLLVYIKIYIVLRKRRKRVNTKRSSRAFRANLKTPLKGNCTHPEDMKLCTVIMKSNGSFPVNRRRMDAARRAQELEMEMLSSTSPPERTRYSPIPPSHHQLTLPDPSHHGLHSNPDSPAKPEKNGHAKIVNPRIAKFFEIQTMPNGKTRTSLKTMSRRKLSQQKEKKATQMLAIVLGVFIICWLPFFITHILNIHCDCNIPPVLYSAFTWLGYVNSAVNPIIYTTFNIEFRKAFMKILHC
How it was run: (§3)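 Displacement of [3H]apomorphine binding in rat corpus striatum membranes; some values given as percent displacement at 1000 nM.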

Rattus norvegicus [3] = assay: Inhibition of serum prolactin concentration in rats when 5 mg/kg was administered intraperitoneally; type: functional; details: ip, route intraperitoneal
How it was run: (§4)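 Prolactin in serum of nonreserpinized male rats (Clemens method) after 5 mg/kg ip. Values are mean ± SE for 6-10 rats; significance versus control at P<0.05.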

Rattus norvegicus [4] = assay: Effect on 3,4-Dihydroxyphenylacetic acid concentration in whole rat brain when 10 mg/Kg was administered intraperitoneally; type: functional
How it was run: (§5)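 Rats dosed 10 mg/kg ip. Whole-brain dopamine, DOPAC and HVA measured by liquid chromatography with electrochemical detection, expressed as nmol/g and as % change from a control group. Mean ± SE, five rats per group; significance at P<0.05.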

Rattus norvegicus [5] = assay: Effect on homovanillic acid concentration in whole rat brain when 10 mg/kg was administered intraperitoneally; type: functional; details: route intraperitoneal
How it was run: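 Rats dosed ip at 10 mg/kg. Whole brain was assayed for HVA, with dopamine and DOPAC measured alongside, by liquid chromatography with electrochemical detection. Levels are in nmol/g and expressed as % change from control. Values are mean ± standard error for five rats per group. Significance versus control was taken at P<0.05.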

Rattus norvegicus [6] = assay: Effect on serum corticosterone level […] when 10 mg/Kg was administered intraperitoneally; type: functional
How it was run: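 Rats dosed 10 mg/kg ip. Serum corticosterone determined spectrofluorometrically (Solem and Brinck-Johnsen method), reported as µg/100 mL versus a vehicle group and as % change from control. Mean ± SE, five rats per group; significance P<0.05.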

Rattus norvegicus [7] = assay: Reduction of serum prolactin concentration in rats, 5 mg/Kg administered intraperitoneally; type: functional; how it was run: as §4
Rattus norvegicus [8] = assay: Effect on dopamine concentration in whole rat brain when 10 mg/Kg was administered intraperitoneally; type: functional; how it was run: as §5
D(2) dopamine receptor [9] = target: T1, D(2) dopamine receptor; assay: Inhibitory activity against dopamine receptor D2 in calf corpus striatum using [3H]spiperone as radioligand; type: tissue-based; how it was run: as §2
D(2) dopamine receptor [10] = target: T2, D(2) dopamine receptor; assay: (§6) Inhibitory activity against dopamine receptor D2 in rat corpus striatum using [3H]apomorphine as radioligand; type: tissue-based; how it was run: as §3
Rattus norvegicus [11] = assay: Inhibition of serum prolactin concentration in rats when 5 mg/Kg was administered intraperitoneally; type: functional; how it was run: as §4
Rattus norvegicus [12] = assay: (§7) Effect on homovanillic acid concentration in whole rat brain when 10 mg/Kg was administered intraperitoneally; type: functional; how it was run: as §5
[13] = target: D(2) dopamine receptor (Bos taurus) (UniProt P20288); assay: as §1; type: tissue-based; how it was run: as §2
Sequence of D(2) dopamine receptor (Bos taurus) (P20288 whole entry): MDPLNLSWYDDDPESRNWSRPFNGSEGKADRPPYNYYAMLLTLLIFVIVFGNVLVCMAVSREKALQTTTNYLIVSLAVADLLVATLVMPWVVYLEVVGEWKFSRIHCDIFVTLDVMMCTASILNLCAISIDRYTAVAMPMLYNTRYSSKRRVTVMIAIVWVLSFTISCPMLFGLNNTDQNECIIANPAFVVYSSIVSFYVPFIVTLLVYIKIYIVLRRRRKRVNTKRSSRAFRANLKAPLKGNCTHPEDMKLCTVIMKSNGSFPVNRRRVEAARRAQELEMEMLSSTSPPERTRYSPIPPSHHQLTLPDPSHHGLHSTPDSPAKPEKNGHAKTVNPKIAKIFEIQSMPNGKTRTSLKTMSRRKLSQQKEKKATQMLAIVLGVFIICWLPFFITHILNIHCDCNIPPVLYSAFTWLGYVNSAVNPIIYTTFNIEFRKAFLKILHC

[14] = target: D(2) dopamine receptor (Rattus norvegicus) (UniProt P61169); assay: Inhibitory activity against Dopamine receptor D2 in rat corpus striatum using [3H]apomorphine as radioligand; type: tissue-based; how it was run: as §3
Sequence of D(2) dopamine receptor (Rattus norvegicus) (P61169 whole entry): as the sequence (P61169 whole entry) above

Rattus norvegicus [15] = assay: Inhibition of serum prolactin concentration in rats when 5 mg/Kg was administered intraperitoneally; NS means not significant; type: functional, organism-based; how it was run: as §4
[16] = target: D(2) dopamine receptor (Bos taurus) (UniProt P20288); assay: Inhibitory activity against dopamine receptor D2 in calf corpus striatum using [3H]-Spiperone as radioligand; type: tissue-based; how it was run: as §2
[17] = target: D(2) dopamine receptor (Rattus norvegicus) (UniProt P61169); assay: as §6; type: tissue-based; how it was run: as §3
Rattus norvegicus [18] = assay: as §7
Rattus norvegicus [19] = assay: Effect on serum corticosterone level in whole rat brain when 10 mg/kg was administered intraperitoneally; type: functional; details: route intraperitoneal
How it was run: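 Rats dosed ip at 10 mg/kg. Serum corticosterone was determined spectrofluorometrically and reported in µg/100 mL, as % change from vehicle. Values are mean ± standard error for five rats per group. Significance versus control was taken at P<0.05.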

Rattus norvegicus [20] = assay: Dopa accumulation in GBL-treated rats after the administration at a dose of 0.3 mg/Kg; type: functional
How it was run: (§8)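 Male rats given compound ip; γ-butyrolactone 500 mg/kg ip 10 min later, then decarboxylase inhibitor NSD 1015 100 mg/kg ip 5 min after GBL and 40 min before sacrifice. Striatal dopa accumulation measured by LC with electrochemical detection; Roth autoreceptor paradigm. Values are mean ± SE, five rats per group; one control group received no GBL.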

Rattus norvegicus [21] = assay: Dopa accumulation in GBL-treated rats after the administration at a dose of 1.0 mg/Kg; type: functional; how it was run: as §8
Rattus norvegicus [22] = assay: Dopa accumulation in GBL-treated rats after the administration at a dose of 10 mg/Kg; type: functional; how it was run: as §8
Rattus norvegicus [23] = assay: Dopa accumulation in GBL-treated rats after the administration at a dose of 3 mg/Kg; type: functional; how it was run: as §8
Rattus norvegicus [24] = species on record: Rattus norvegicus; assay: Dopa accumulation in GBL-treated rats in the absence of the compound; type: functional; how it was run: as §8
Rattus norvegicus [25] = assay: Effect on dopamine concentration in whole rat brain when 10 mg/Kg 10 mg/kg was administered intraperitoneally; type: functional; details: route intraperitoneal; how it was run: as §5

T1 sequence (P20288 whole entry): as the sequence (P20288 whole entry) above

Row | Compound | IC50 (D(2) dopamine receptor [9]) [nM] | IC50 (D(2) dopamine receptor [10]) [nM] | Turnover (Rattus norvegicus [4]) [nmol/g] | Turnover (Rattus norvegicus [6]) | Turnover (Rattus norvegicus [7]) [ng/mL] | Turnover (Rattus norvegicus [8]) [nmol/g] | Inhibition (Rattus norvegicus [11]) [%] | Turnover (Rattus norvegicus [12]) [nmol/g] | further results
1 | CCCN(C)C1CCc2n[nH]cc2C1 (centres undefined) |  |  | 0.43 | 41 µg/100 mL | 2 | 5.16 |  |  | IC50 (D(2) dopamine receptor [1]): 8330 nM; IC50 (D(2) dopamine receptor [2]): 1230 nM; inhibition in vivo at 5 mg/kg (Rattus norvegicus [3]): 82%; Turnover (Rattus norvegicus [5]): 0.22 nmol/g
2 | CCCN(CCc1cccs1)C1CCc2n[nH]cc2C1 (centres undefined) | 1410 | 160 | 0.43 | 17.3 µg/100 mL | 2.8 | 4.78 | 73 | 0.24 | 
3 | CCCN(CCCSC)C1CCc2n[nH]cc2C1 (centres undefined) | 3990 | 310 | 0.28 | 48 µg/100 mL | 1.1 | 4.92 | 90 | 0.16 | 
4 | CCCN[C@@H]1Cc2c[nH]nc2C[C@H]1CCC |  |  |  |  | 5.1 |  |  |  | Displacement [13]: 9%; Displacement [14]: 41%
5 | CCCN[C@@H]1Cc2c[nH]nc2C[C@H]1CCCSC |  |  |  |  | 7.8 |  |  |  | Displacement [16]: 10%; Displacement [17]: 45%; inhibition (Rattus norvegicus [15]): inactive
6 | CCCN1C[C@H](CSC)C[C@@H]2c3cccc4[nH]cc(c34)C[C@H]21 [PERGOLIDE] |  |  | 0.53 |  | 2 | 6.42 | 88 |  | Turnover (Rattus norvegicus [5]): 0.32 nmol/g; Turnover (Rattus norvegicus [19]): 54 µg/100 mL
7 | CCCCN(CCC)C1CCc2n[nH]cc2C1 (centres undefined) |  |  | 0.39 | 38.6 ng/mL | 1.9 | 4.94 |  |  | IC50 (D(2) dopamine receptor [1]): 10000 nM; IC50 (D(2) dopamine receptor [2]): 330 nM; inhibition in vivo at 5 mg/kg (Rattus norvegicus [3]): 83%
8 | CCCCNC1CCc2n[nH]cc2C1 (centres undefined) |  |  | 0.53 | 5.8 µg/100 mL | 13.4 | 3.9 |  | 0.36 | inhibition (Rattus norvegicus [15]): inactive
9 | CCCN[C@@H]1Cc2c[nH]nc2C[C@H]1CCCO |  |  |  |  | 4.4 |  | 46 |  | Displacement [16]: 10%; Displacement [17]: 45%
10 | CCCN[C@@H]1Cc2c[nH]nc2C[C@H]1CCCOC |  |  |  |  | 4.6 |  | 44 |  | Displacement [16]: 12%; Displacement [17]: 50%
11 | CCCN(CCc1ccccc1)C1CCc2n[nH]cc2C1 (centres undefined) | 1060 | 140 | 0.4 | 17.5 µg/100 mL | 1.4 | 4.41 | 87 | 0.23 | 

Continued, in another order:

Row | IC50 (D(2) dopamine receptor [9]) [nM] | IC50 (D(2) dopamine receptor [10]) [nM] | Compound | Turnover (Rattus norvegicus [4]) [nmol/g] | Turnover (Rattus norvegicus [6]) | Turnover (Rattus norvegicus [7]) [ng/mL] | Turnover (Rattus norvegicus [8]) [nmol/g] | Inhibition (Rattus norvegicus [11]) [%] | Turnover (Rattus norvegicus [12]) [nmol/g] | further results
12 | 11600 | 610 | CCNC1CCc2n[nH]cc2C1 (centres undefined) | 0.55 | 16.6 µg/100 mL | 1.6 | 6.39 | 91 | 0.4 | 
13 | > 10000 | > 10000 | CCCCNC1CCc2[nH]ncc2C1 (centres undefined) |  |  |  |  |  |  | 
14 | > 10000 |  | c1ccc(CCNC2CCc3n[nH]cc3C2)cc1 (centres undefined) | 0.51 | 7.7 µg/100 mL | 6 | 3.65 |  | 0.34 | inhibition (Rattus norvegicus [15]): inactive
15 | > 1000 |  | CCCNC1CCc2nc(N)sc2C1 (centres undefined) | 0.35 | 54 µg/100 mL | 3.7 | 5.08 | 78 |  | Turnover (Rattus norvegicus [18]): 0.15 nmol/g
16 | 15200 | 65 | CCCNC1CCc2n[nH]cc2C1 (centres undefined) | 0.51 | 31.7 µg/100 mL | 2.4 |  | 78 | 0.51 | Accumulation (Rattus norvegicus [20]): 25.2 nM/g; Accumulation (Rattus norvegicus [21]): 23.1 nM/g; Accumulation (Rattus norvegicus [22]): 12.1 nM/g; Accumulation (Rattus norvegicus [23]): 16.9 nM/g; Accumulation (Rattus norvegicus [24]): 24.8 nM/g; Turnover (Rattus norvegicus [25]): 4.86 nmol/g
17 | > 10000 | 2030 | CSCCCNC1CCc2n[nH]cc2C1 (centres undefined) | 0.49 | 3.8 µg/100 mL | 9.9 | 3.91 |  | 0.27 | inhibition (Rattus norvegicus [15]): inactive
18 | > 10000 | 9160 | c1csc(CCNC2CCc3n[nH]cc3C2)c1 (centres undefined) | 0.49 | 5.5 µg/100 mL | 7.9 | 3.47 |  | 0.38 | inhibition (Rattus norvegicus [15]): inactive
